In publication PMC9870020 (Tissue Barriers, 2022):
Each block holds one molecule with its values, some of them ahead of it.

How the values were obtained:
[1] = concentration of 625 µM; cited from earlier work
[2] = system: epithelial cell layers; settings: cited from earlier work
[3] = system: Caco-2 epithelial cell layers; assay: Permeability of fluorescent markers; assay type: cell-based; settings: Caco-2 layers
Outline: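 Caco-2 cells (passage 35–39) were grown 21 days on collagen-coated 0.33 cm2 inserts (0.4 µm pores) and equilibrated 30 min in warm HBSS. Test compound with FD-4 (0.25 mM) or other marker in HBSS was applied apically. Basolateral fluorescence (ex 485/em 520 nm) was read over 180 min against a calibration curve to give Papp. TEER was measured before and after. Triplicates, mean ± S.D.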

[4] = system: nasal epithelial cell layers; settings: cited from earlier work
[5] = system: epithelial cells; settings: cited from earlier work
[6] = cited from earlier work
[7] = 2 mM; cited from earlier work

Molecule: CC(C)(C)[C@]1(O)CC2OC(=O)CC23C(=O)OC2OC(=O)[C@H](O)C231 (stereo partly shown) [bilobalide, Bilobalide]
Cytotoxicity of bilobalide [1]: no cytotoxicity

Molecule: L-myr-ARRWR [L-R5]
Passage of the peptide across epithelial cell layers [2]: not to cross epithelial cell layers
Molecular weight limit of opening of TJs caused by L-R5 ([3]; L-R5 50 µM, from sodium fluorescein, FD-4 and FD-150 permeability): 150 kDa
Permeability of sodium fluorescein in the presence of L-R5 ([3]; Figure 5, L-R5 50 µM, 180 min, mean n = 3): higher permeability compared to FD-4
Reversibility of TJ modulation by the peptide [4]: rapidly reversible
Size of molecules transported paracellularly with L-R5 ([4]; nasal epithelial cell layers in vitro, previously shown): up to 4 kDa
Epithelial cytotoxicity in vitro [5]: lack of epithelial cytotoxicity

Molecule: CCCCCCCCCC(=O)[O-].[Na+] [C10, sodium caprate]
Toxicity of C10 [6]: no toxicity was demonstrated

Permeability of FD-4 (Papp) in the presence of L-R5 analogues ([3]; Figure 6A, peptides 50 µM, FD-4 0.25 mM, 180 min, mean n = 3): significantly lower than with L-R5
Molecule: L-myr-ARRAR [LW-5]

Molecule: CCCCCCCCCCCCOS(=O)(=O)[O-].[Na+] [SDS, Sodium dodecylsulfate]
Toxicity of SDS [7]: toxic
